# Screens from PubChem.
# CAL PDZ FP-1: inhibitors of human CAL PDZ peptide binding. Q9HD26. purified CAL PDZ, TMR-peptide fluorescence polarization, 1 h. inhibition, % at 24.9 µM. hit rate 0.92% among 300,000. AID 602252;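 active = mean inhibition of at least 30% with at least half of replicates also reaching 30%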;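 also: 0% = DMSO neutral control and 100% = excess unlabeled competitor peptide PRC23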
# SR-BI DiI-HDL act: activators of SR-BI mediated HDL lipid uptake | CHO ldlA[mSR-BI] cells, DiI-HDL uptake fluorescence, 3 h; 100 = double the neutral-control signal | activation, % at 12.5 µM | AID 504775 | hit rate 0.096% among 320,000;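 active = mean replicate activation of at least 60% and every replicate at or above 60%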;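 also: 0% = median plate neutral-control signal and 100% = twice that signal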
#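 System: CHO ldlA[mSR-BI] cells / Medium: HEPES-buffered (25 mM, pH 7.4) F12 plus 0.5% BSA / Probe or stimulus: labelled HDL, 10 µg/mL / Doses: single compound concentration, delivered by pin transfer / Schedule: 3 h, 37 °C / Measured by: DiI fluorescence, bottom read / Measure: cell-associated DiI fluorescence as measure of HDL uptake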
# ATG4B inhibitor: ATG4B (human) cysteine protease inhibition | ATG4B cleavage of LC3-PLA2, NBD-HPC fluorescence, 1 h | inhibition, % at 8.33 µM | hit rate 0.51% among 340,000; in the data active = inhibition above about 40%
# CAL PDZ FP-2: blocks peptide binding to human CAL PDZ domain; Q9HD26; purified CAL PDZ, TMR-peptide fluorescence polarization, 1 h; inhibition, % at 20 µM; hit rate 0.02% among 330,000; AID 504414;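 active = highest replicate inhibition of at least 40%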;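 also: plate controls were DMSO neutral control wells for no effect and unlabeled competitor peptide control wells for full effect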
#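 Assay system – tagged CAL PDZ protein CerCALP, purified · Timing – 1 h at RT · Compound – single point, 20 µM · Measured by – fluorescence polarization from S- and P-plane intensities, G-factor corrected · Evaluation – inhibition from polarization loss · Probe or stimulus – TMR reporter peptide T*-PRC34 · Buffer or medium – pH 7.4 phosphate-saline buffer, reducing agent, detergent, IgG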
# SR-BI HDL uptake: inhibitors of mouse SR-BI mediated HDL lipid uptake; Q61009; ldlA[mSR-BI] CHO cells, DiI-HDL uptake fluorescence, 3 h; inhibition, % at 12.5 µM; hit rate 0.96% among 320,000; AID 488896;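 active = mean replicate inhibition of at least 70% and a set share of replicates each scoring 70 or more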;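 also: 0% = median of neutral control wells and 100% = median of positive control wells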
# Target sequence (Q61009 whole entry, looked up): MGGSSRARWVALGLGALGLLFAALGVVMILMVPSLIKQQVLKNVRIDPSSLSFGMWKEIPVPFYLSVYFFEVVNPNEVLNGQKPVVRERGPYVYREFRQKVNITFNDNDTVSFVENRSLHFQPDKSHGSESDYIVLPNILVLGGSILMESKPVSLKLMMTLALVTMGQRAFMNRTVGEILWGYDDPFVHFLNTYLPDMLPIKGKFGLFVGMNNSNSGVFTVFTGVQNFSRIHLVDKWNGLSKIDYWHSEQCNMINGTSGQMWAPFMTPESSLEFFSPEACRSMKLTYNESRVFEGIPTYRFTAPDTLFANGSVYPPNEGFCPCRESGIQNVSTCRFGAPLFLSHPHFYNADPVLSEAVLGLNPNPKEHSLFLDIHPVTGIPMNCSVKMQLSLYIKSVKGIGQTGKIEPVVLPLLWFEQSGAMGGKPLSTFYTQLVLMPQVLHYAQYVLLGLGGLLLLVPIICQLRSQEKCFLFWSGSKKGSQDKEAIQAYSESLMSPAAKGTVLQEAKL
# * marks the source's active call; other numbers are inactive results; ? = inconclusive; nt = not tested or not shown. A selection: hits, their analogues and other compounds. The true share with any hit is near 2.3%.
SMILES,CAL PDZ FP-1,SR-BI DiI-HDL act,ATG4B inhibitor,CAL PDZ FP-2,SR-BI HDL uptake
Cc1c(CC(=O)O)c(=O)oc2c(C)c(OCc3c(F)cccc3Cl)ccc12,-6.0,-9.2,7.0,nt,9.2
Cc1cc(=O)oc2cc(OCc3ccccc3)ccc12,49.0*,12.4,-5.6,-19.4,-12.4
CCCCCC(=O)NC(=S)Nc1ccc2oc(=O)ccc2c1,85.7*,-8.1,5.3,-1.0,8.1
COC(=O)[C@]1(Cc2ccccc2)N[C@H](c2ccc(-c3ccc4c(c3)OCO4)cc2)[C@@H]2C(=O)N(C)C(=O)[C@@H]21,-2.8,-14.8,3.3,0.1,14.8
O=C(Nc1ccc(Cl)c(Cl)c1)N1CCCCCC1,28.4,-10.9,-2.1,-0.3,10.9
Cc1ccccc1OCc1nc(-c2ccc(NC(=O)c3ccco3)cc2)no1,-4.4,-61.1,13.7,-1.4,61.1
CC(C)Oc1ccc(C(=O)Nc2ccc(NC(=O)c3ccco3)c(Cl)c2)cc1,-2.2,nt,-5.4,-0.7,78.7*
O=C(O)c1ccccc1C=NN1CCCCCC1,-4.7,-11.4,-1.1,-2.4,11.4
COCCNC(=O)c1ccc(S(=O)(=O)N2CCCc3ccccc32)cc1,59.0*,-34.1,-1.1,0.4,34.1
COc1cc2c(cc1OC)CN(c1ccc([N+](=O)[O-])cc1Cl)CC2,-3.1,-80.1,-8.0,-0.1,80.1*
N#CCCN(Cc1cccnc1)C(=S)Nc1ccccc1Cl,-0.2,15.6,3.5,0.0,-15.6
CN(C)S(=O)(=O)c1ccc(C(=O)NC2CCCc3ccccc32)cc1 (configuration not stated),70.6*,-4.1,-0.9,-1.6,4.1
COc1ccc(C(=O)N2CCCc3ccccc32)cc1OC,-3.4,-83.2,-0.4,nt,83.2*
CCCCN(C(=O)c1cccc(S(=O)(=O)N2CCCC2)c1)c1c(N)n(CCC)c(=O)[nH]c1=O,-2.9,70.1*,-0.2,0.2,-70.1
CCCCn1c(N)c(-c2nc3ccccc3s2)c2c([N+](=O)[O-])nn(CC)c(=O)c21,-6.4,-67.5,-8.1,0.9,67.5
O=C(/C=C/c1cccc(F)c1)OCC(=O)N1CCc2ccccc21,-0.7,19.7,-4.7,0.6,-19.7
COc1ccc(O)c(/C=N/NC(=O)c2ccc(OCc3cccc(Br)c3)cc2)c1,-2.0,-129.3,4.0,-0.1,129.3*
Cc1ccccc1OCC(=O)OCC(=O)Nc1ncc(Cl)c(C)c1Cl,-1.4,24.0,12.0,-0.6,-24.0
COc1ccc2cc(C3(C)NC(=O)N(CC(=O)N4CCCCC4)C3=O)ccc2c1 (configuration not stated),-2.4,-8.8,-4.2,-1.1,8.8
O=C(Nc1ccc(F)cc1)c1cc(-c2ccccc2)no1,108.9*,0.0,-10.7,-0.2,0.0
CN(CC(=O)Nc1ccccc1Br)C(=O)c1ccc2c(=O)n3c(nc2c1)CCC3,-2.4,15.7,-5.2,-0.7,-15.7
Cc1ccc(CCNC(=O)c2sc3nc4n(c(=O)c3c2C)CCC4)cc1,-0.3,-6.6,1.3,-3.1,6.6
CC(C)(C)C(=O)Nc1ccc(S(=O)(=O)Nc2nccs2)cc1,-0.4,22.9,-5.7,-1.0,-22.9
CCc1ccc(-c2nc(CS(=O)CC(=O)NCc3ccccc3)c(C)o2)cc1 (configuration not stated),70.6*,28.6,10.0,-1.1,-28.6
Cn1cc(C(=O)Nc2ccc(C#N)cc2)c2ccccc2c1=O,-1.0,?,0.5,-1.6,-319.4
Cc1ccc(-n2nc3c(N4CCC(C(=O)N5CCCCCC5)CC4)nnc(C)c3c2C)cc1,-2.1,-32.0,70.8*,-4.4,32.0
CCOc1ccc(S(=O)(=O)Nc2cc(SCC(=O)O)c(O)c3ccccc23)cc1,5.5,25.8,-20.9,37.0,-25.8
CCOC(=O)c1c(-c2ccccc2)oc2ccc(OCC(O)CNCCN(C)C)cc12 (configuration not stated),1.9,-7.9,7.7,-2.5,7.9
O=C1C2CCC(C2)C1CN1CCOCC1 (configuration not stated),-3.5,-5.6,-9.6,-0.4,5.6
CC(=O)Nc1sc(N)nc1-c1ccccc1,nt,41.1,-2.5,0.5,-41.1
